Test results: ChEMBL document CHEMBL4689842, “EUbOPEN Chemogenomics Library wave 1” (2021)

Columns and labels:
U2OS [1] = assay: Multiplex assay against U2OS; assay type: toxicity, cell-based; conditions: human
How it was run: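 Cells were classed with CellPathfinder machine-learning gating, first as Hoechst high-intensity objects or normal cells, then (normal cells) as healthy, pyknosed or fragmented nuclei, and finally (pyknosed cells) as mitotic or apoptotic. Staining of live cells at seeding used Hoechst33342, BioTracker Green Microtubule Cytoskeleton Dye, MitoTracker Red and Annexin V Alexa Fluor 680, with imaging on a CQ1 microscope at 37°C and 5% CO2 after compound addition. Tubulin, mitochondrial-mass and membrane-permeability phenotypes are per cents of healthy-nucleus cells.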

U2OS [2] = assay: Incucyte cell viability with U2OS; assay type: toxicity, cell-based; conditions: human, 10 µM, compound concentration 10 uM; also: filed as whole numbers so only -1 and 0 and 1 occur
[3] = 12 h, 1 µM, compound concentration 1 uM, replicate 1
[4] = 12 h, 1 µM, compound concentration 1 uM, replicate 2
[5] = 12 h, 10 µM, compound concentration 10 uM, replicate 1
[6] = 12 h, 10 µM, compound concentration 10 uM, replicate 2
[7] = 24 h, 1 µM, compound concentration 1 uM, replicate 1
[8] = 24 h, 1 µM, compound concentration 1 uM, replicate 2
[9] = 24 h, 10 µM, compound concentration 10 uM, replicate 1
[10] = 24 h, 10 µM, compound concentration 10 uM, replicate 2
[11] = 48 h, 1 µM, compound concentration 1 uM, replicate 1
[12] = 48 h, 1 µM, compound concentration 1 uM, replicate 2
[13] = 48 h, 10 µM, compound concentration 10 uM, replicate 1
[14] = 48 h, 10 µM, compound concentration 10 uM, replicate 2

Compound: CN1C(=O)[C@@H](NC(=O)c2cc3ccccc3[nH]2)N=C(c2ccccc2)c2ccccc21 [DEVAZEPIDE]
- Population Fragmented Nuclei (%) (U2OS [1]; [3]): 12%
- Population Healthy Nuclei (%) (U2OS [1]; [3]): 76%
- Population Hoechst High Intensity Objects (%) (U2OS [1]; [3]): 7%
- Population Membrane Permeable-Phenotype (%) (U2OS [1]; [3]): 3%
- Population Mitochondria Different-Phenotype (%) (U2OS [1]; [3]): 17%
- Population Normal (%) (U2OS [1]; [3]): 92%
- Population Pyknosed Nuclei (%) (U2OS [1]; [3]): 11%
- Population Tubulin-Different-Phenotype (%) (U2OS [1]; [3]): 21%
- Total Cell Count (U2OS [1]; [3]): 144
- Population Apoptotic (%) (U2OS [1]; [4]): 33%
- Population Fragmented Nuclei (%) (U2OS [1]; [4]): 4%
- Population Healthy Nuclei (%) (U2OS [1]; [4]): 85%
- Population Hoechst High Intensity Objects (%) (U2OS [1]; [4]): 5%
- Population Membrane Permeable-Phenotype (%) (U2OS [1]; [4]): 9%
- Population Mitochondria Different-Phenotype (%) (U2OS [1]; [4]): 23%
- Population Mitotic Cells (%) (U2OS [1]; [4]): 66%
- Population Normal (%) (U2OS [1]; [4]): 94%
- Population Pyknosed Nuclei (%) (U2OS [1]; [4]): 9%
- Population Tubulin-Different-Phenotype (%) (U2OS [1]; [4]): 10%
- Total Cell Count (U2OS [1]; [4]): 68
- Population Apoptotic (%) (U2OS [1]; [5]): 52%
- Population Fragmented Nuclei (%) (U2OS [1]; [5]): 11%
- Population Healthy Nuclei (%) (U2OS [1]; [5]): 72%
- Population Hoechst High Intensity Objects (%) (U2OS [1]; [5]): 6%
- Population Membrane Permeable-Phenotype (%) (U2OS [1]; [5]): 21%
- Population Mitochondria Different-Phenotype (%) (U2OS [1]; [5]): 45%
- Population Mitotic Cells (%) (U2OS [1]; [5]): 47%
- Population Normal (%) (U2OS [1]; [5]): 93%
- Population Pyknosed Nuclei (%) (U2OS [1]; [5]): 15%
- Population Tubulin-Different-Phenotype (%) (U2OS [1]; [5]): 70%
- Total Cell Count (U2OS [1]; [5]): 117
- Population Apoptotic (%) (U2OS [1]; [6]): 33%
- Population Fragmented Nuclei (%) (U2OS [1]; [6]): 20%
- Population Healthy Nuclei (%) (U2OS [1]; [6]): 75%
- Population Hoechst High Intensity Objects (%) (U2OS [1]; [6]): 7%
- Population Membrane Permeable-Phenotype (%) (U2OS [1]; [6]): 37%
- Population Mitochondria Different-Phenotype (%) (U2OS [1]; [6]): 48%
- Population Mitotic Cells (%) (U2OS [1]; [6]): 66%
- Population Normal (%) (U2OS [1]; [6]): 92%
- Population Pyknosed Nuclei (%) (U2OS [1]; [6]): 5%
- Population Tubulin-Different-Phenotype (%) (U2OS [1]; [6]): 66%
- Total Cell Count (U2OS [1]; [6]): 65
- Population Apoptotic (%) (U2OS [1]; [7]): 31%
- Population Fragmented Nuclei (%) (U2OS [1]; [7]): 10%
- Population Healthy Nuclei (%) (U2OS [1]; [7]): 76%
- Population Hoechst High Intensity Objects (%) (U2OS [1]; [7]): 5%
- Population Membrane Permeable-Phenotype (%) (U2OS [1]; [7]): 1%
- Population Mitochondria Different-Phenotype (%) (U2OS [1]; [7]): 14%
- Population Mitotic Cells (%) (U2OS [1]; [7]): 68%
- Population Normal (%) (U2OS [1]; [7]): 94%
- Population Pyknosed Nuclei (%) (U2OS [1]; [7]): 13%
- Population Tubulin-Different-Phenotype (%) (U2OS [1]; [7]): 12%
- Total Cell Count (U2OS [1]; [7]): 173
- Population Apoptotic (%) (U2OS [1]; [8]): 37%
- Population Fragmented Nuclei (%) (U2OS [1]; [8]): 7%
- Population Healthy Nuclei (%) (U2OS [1]; [8]): 82%
- Population Hoechst High Intensity Objects (%) (U2OS [1]; [8]): 1%
- Population Membrane Permeable-Phenotype (%) (U2OS [1]; [8]): 3%
- Population Mitochondria Different-Phenotype (%) (U2OS [1]; [8]): 10%
- Population Mitotic Cells (%) (U2OS [1]; [8]): 62%
- Population Normal (%) (U2OS [1]; [8]): 98%
- Population Pyknosed Nuclei (%) (U2OS [1]; [8]): 10%
- Population Tubulin-Different-Phenotype (%) (U2OS [1]; [8]): 6%
- Total Cell Count (U2OS [1]; [8]): 79
- Population Apoptotic (%) (U2OS [1]; [9]): 87%
- Population Fragmented Nuclei (%) (U2OS [1]; [9]): 22%
- Population Healthy Nuclei (%) (U2OS [1]; [9]): 49%
- Population Hoechst High Intensity Objects (%) (U2OS [1]; [9]): 6%
- Population Membrane Permeable-Phenotype (%) (U2OS [1]; [9]): 29%
- Population Mitochondria Different-Phenotype (%) (U2OS [1]; [9]): 29%
- Population Mitotic Cells (%) (U2OS [1]; [9]): 12%
- Population Normal (%) (U2OS [1]; [9]): 93%
- Population Pyknosed Nuclei (%) (U2OS [1]; [9]): 27%
- Population Tubulin-Different-Phenotype (%) (U2OS [1]; [9]): 47%
- Total Cell Count (U2OS [1]; [9]): 123
- Population Apoptotic (%) (U2OS [1]; [10]): 92%
- Population Fragmented Nuclei (%) (U2OS [1]; [10]): 28%
- Population Hoechst High Intensity Objects (%) (U2OS [1]; [10]): 7%
- Population Membrane Permeable-Phenotype (%) (U2OS [1]; [10]): 19%
- Population Mitochondria Different-Phenotype (%) (U2OS [1]; [10]): 45%
- Population Mitotic Cells (%) (U2OS [1]; [10]): 7%
- Population Normal (%) (U2OS [1]; [10]): 92%
- Population Pyknosed Nuclei (%) (U2OS [1]; [10]): 22%
- Population Tubulin-Different-Phenotype (%) (U2OS [1]; [10]): 51%
- Total Cell Count (U2OS [1]; [10]): 68
- Population Apoptotic (%) (U2OS [1]; [11]): 33%
- Population Fragmented Nuclei (%) (U2OS [1]; [11]): 9%
- Population Healthy Nuclei (%) (U2OS [1]; [11]): 82%
- Population Hoechst High Intensity Objects (%) (U2OS [1]; [11]): 3%
- Population Membrane Permeable-Phenotype (%) (U2OS [1]; [11]): 4%
- Population Mitochondria Different-Phenotype (%) (U2OS [1]; [11]): 14%
- Population Mitotic Cells (%) (U2OS [1]; [11]): 66%
- Population Normal (%) (U2OS [1]; [11]): 96%
- Population Pyknosed Nuclei (%) (U2OS [1]; [11]): 8%
- Population Tubulin-Different-Phenotype (%) (U2OS [1]; [11]): 8%
- Total Cell Count (U2OS [1]; [11]): 231
- Population Apoptotic (%) (U2OS [1]; [12]): 50%
- Population Fragmented Nuclei (%) (U2OS [1]; [12]): 8%
- Population Healthy Nuclei (%) (U2OS [1]; [12]): 78%
- Population Hoechst High Intensity Objects (%) (U2OS [1]; [12]): 1%
- Population Membrane Permeable-Phenotype (%) (U2OS [1]; [12]): 5%
- Population Mitochondria Different-Phenotype (%) (U2OS [1]; [12]): 18%
- Population Mitotic Cells (%) (U2OS [1]; [12]): 50%
- Population Normal (%) (U2OS [1]; [12]): 98%
- Population Pyknosed Nuclei (%) (U2OS [1]; [12]): 12%
- Population Tubulin-Different-Phenotype (%) (U2OS [1]; [12]): 16%
- Total Cell Count (U2OS [1]; [12]): 96
- Population Apoptotic (%) (U2OS [1]; [13]): 89%
- Population Fragmented Nuclei (%) (U2OS [1]; [13]): 21%
- Population Healthy Nuclei (%) (U2OS [1]; [13]): 37%
- Population Hoechst High Intensity Objects (%) (U2OS [1]; [13]): 5%
- Population Membrane Permeable-Phenotype (%) (U2OS [1]; [13]): 31%
- Population Mitochondria Different-Phenotype (%) (U2OS [1]; [13]): 38%
- Population Mitotic Cells (%) (U2OS [1]; [13]): 10%
- Population Normal (%) (U2OS [1]; [13]): 94%
- Population Pyknosed Nuclei (%) (U2OS [1]; [13]): 41%
- Population Tubulin-Different-Phenotype (%) (U2OS [1]; [13]): 45%
- Total Cell Count (U2OS [1]; [13]): 124
- Population Apoptotic (%) (U2OS [1]; [14]): 92%
- Population Fragmented Nuclei (%) (U2OS [1]; [14]): 24%
- Population Healthy Nuclei (%) (U2OS [1]; [14]): 50%
- Population Hoechst High Intensity Objects (%) (U2OS [1]; [14]): 13%
- Population Membrane Permeable-Phenotype (%) (U2OS [1]; [14]): 55%
- Population Mitochondria Different-Phenotype (%) (U2OS [1]; [14]): 55%
- Population Mitotic Cells (%) (U2OS [1]; [14]): 7%
- Population Normal (%) (U2OS [1]; [14]): 86%
- Population Pyknosed Nuclei (%) (U2OS [1]; [14]): 24%
- Population Tubulin-Different-Phenotype (%) (U2OS [1]; [14]): 58%
- Total Cell Count (U2OS [1]; [14]): 66
- Growth Rate (U2OS [2]; 0 h, replicate number 1, timepoint 0 hours): 0
- Growth Rate (U2OS [2]; 6 h, replicate number 1, timepoint 6 hours): 1
- Growth Rate (U2OS [2]; 12 h, replicate number 1, timepoint 12 hours): 1
- Growth Rate (U2OS [2]; 18 h, replicate number 1, timepoint 18 hours): 1
- Growth Rate (U2OS [2]; 18 h, replicate number 2, timepoint 18 hours): 0
- Growth Rate (U2OS [2]; 24 h, replicate number 1, timepoint 24 hours): 1
- Growth Rate (U2OS [2]; 24 h, replicate number 2, timepoint 24 hours): 0
